Experimental data from ChEMBL document CHEMBL3745639, “Structure-activity relationships for lipoprotein lipase agonists that lower plasma triglycerides in vivo” (Eur J Med Chem, 2015).
Active and inactive are the calls of the source.

Columns and labels:
[1] = biological target: T1, Lipoprotein lipase (Bos taurus, UniProt P11151); assay: Induction of bovine LPL stabilization using intralipid as substrate preincubated for 10 mins with human recombinant ANGPTL4 followed by substrate addition measured after 45 mins relative to control
T1 sequence (P11151 whole entry): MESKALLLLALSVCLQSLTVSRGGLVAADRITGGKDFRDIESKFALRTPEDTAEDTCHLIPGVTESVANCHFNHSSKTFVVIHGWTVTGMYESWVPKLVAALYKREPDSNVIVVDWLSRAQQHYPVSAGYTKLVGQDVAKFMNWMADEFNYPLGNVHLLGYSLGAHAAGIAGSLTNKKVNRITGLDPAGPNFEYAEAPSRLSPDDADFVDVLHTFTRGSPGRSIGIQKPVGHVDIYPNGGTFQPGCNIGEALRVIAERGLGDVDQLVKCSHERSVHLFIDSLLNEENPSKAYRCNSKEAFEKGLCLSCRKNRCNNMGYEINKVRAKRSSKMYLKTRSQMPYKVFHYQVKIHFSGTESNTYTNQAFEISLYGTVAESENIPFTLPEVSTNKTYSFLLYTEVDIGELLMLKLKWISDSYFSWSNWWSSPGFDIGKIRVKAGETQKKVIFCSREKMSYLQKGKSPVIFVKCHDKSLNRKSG
Summary of the method: (§1)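 Compound in DMSO in buffer (50 mM potassium phosphate pH 7.4, 0.15 M NaCl, 0.01% Triton X-100), with human ANGPTL4 N-terminal fragment (aa 26-184, 75 nM final) and bovine LPL (15 nM final). Preincubated 10 min at 25 °C with shaking. Stopped after 45 min with 2.5% Triton X-100, and NEFA measured enzymatically. Activity normalised between DMSO+LPL+ANGPTL4 (0%) and DMSO+LPL (100%).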

[2] = Intrinsic clearance in human liver microsomes at 1 uM after 5 to 40 mins by LC-MS/MS analysis in presence of NADPH; assay type: ADME; conditions: read-out: CLH
Summary of the method: (§2)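 Pooled liver microsomes (0.5 mg/ml) with compound at 1 μM in 0.1 M phosphate buffer pH 7.4. Reaction started with NADPH 1 mM. Sampled at 0, 5, 15 and 40 min in duplicate, quenched with acetonitrile containing warfarin, then LC-MS/MS.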

[3] = biological target: T2, Lipoprotein lipase (Bos taurus) (UniProt P11151); assay: Induction of bovine LPL stabilization using intralipid as substrate at 12.5 uM preincubated for 10 mins with human recombinant ANGPTL4 followed by substrate addition measured after 45 mins relative to control; summary of the method: as §1
T2 sequence (whole entry): T1 sequence (P11151 whole entry)

[4] = Apparent permeability across apical to basolateral side in human Caco2 cells at 10 uM after 15 to 60 mins; assay type: ADME, cell-based; conditions: Caco-2
Summary of the method: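 Caco-2 monolayers washed with pre-warmed HBSS, then donor solution applied. Transport run with apical pH 6.5 and basolateral pH 7.4. Monolayer integrity checked by TEER and by mannitol permeability. Papp derived from transport rates.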

[5] = biological target: T3, Peroxisome proliferator-activated receptor alpha (Homo sapiens, UniProt Q07869); assay: Agonist activity at PPARalpha (unknown origin)
T3 sequence (Q07869 whole entry): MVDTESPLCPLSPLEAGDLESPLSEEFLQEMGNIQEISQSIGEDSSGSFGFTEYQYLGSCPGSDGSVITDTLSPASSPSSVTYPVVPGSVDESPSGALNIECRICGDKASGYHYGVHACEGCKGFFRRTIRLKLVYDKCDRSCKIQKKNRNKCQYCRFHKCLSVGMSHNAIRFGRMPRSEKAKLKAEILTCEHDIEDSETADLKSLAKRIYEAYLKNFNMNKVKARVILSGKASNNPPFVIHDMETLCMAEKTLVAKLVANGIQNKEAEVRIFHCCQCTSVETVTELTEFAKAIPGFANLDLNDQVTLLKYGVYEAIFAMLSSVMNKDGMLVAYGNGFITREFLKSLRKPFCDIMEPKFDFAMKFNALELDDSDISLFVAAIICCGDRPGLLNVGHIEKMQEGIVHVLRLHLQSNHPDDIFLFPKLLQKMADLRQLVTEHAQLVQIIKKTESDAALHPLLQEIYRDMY
Summary of the method: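 Single agonist-mode profiling at ten concentrations against FXR, PPARα, PPARγ and RXRα, run as an outside screening service.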

[6] = Apparent permeability across basolateral to apical side in human Caco2 cells at 10 uM after 15 to 60 mins; assay type: ADME, cell-based; conditions: Caco-2
[7] = Efflux ratio of apparent permeability from basolateral to apical over apical to basolateral side in human Caco2 cells at 10 uM after 15 to 60 mins; assay type: ADME, cell-based; conditions: Caco-2
[8] = biological target: T2, Lipoprotein lipase (Bos taurus); assay: Induction of bovine LPL stabilization using intralipid as substrate at 3.12 uM preincubated for 10 mins with human recombinant ANGPTL4 followed by substrate addition measured after 45 mins relative to control; summary of the method: as §1
[9] = Stability of the compound in human plasma after 4 hrs at 37 degC by mass spectrometric analysis; assay type: ADME, cell-free; conditions: read-out: Stability
Summary of the method: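 Plasma test solution (pooled human plasma, typically 10 μM compound) held at 37 °C for 4 h, matching the dialysis time. A reference sample was frozen immediately. Proteins precipitated with methanol containing warfarin, then LC-MS/MS. Stability expressed on a relative basis.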

[10] = Intrinsic clearance in human hepatocytes assessed per 10^6 cells at 1 uM after 10 to 60 mins by LC-MS/MS analysis in presence of NADPH; assay type: ADME, cell-based, Hepatocyte; conditions: read-out: CLH
Summary of the method: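 Freshly isolated human hepatocytes (0.5 x 10⁶ cells/ml) in Williams medium E with compound at 1 μM. Reaction started by adding cells. Sampled at 0, 10, 30 and 60 min in duplicate, quenched with acetonitrile containing warfarin, then LC-MS/MS.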

[11] = Kinetic aqueous solubility of the compound in PBS at pH 7.4 after 2 hrs by LC-MS/MS analysis; assay type: physicochemical; conditions: read-out: Kinetic_solubility
Summary of the method: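 Kinetic solubility from a 10 mM DMSO stock diluted 1:100 (1% DMSO, maximum detectable 0.1 mM) into PBS pH 7.4 or HCl-adjusted PBS at about pH 1.2. Incubated at 37 °C for 2 h in sealed glass vials, centrifuged at 10000 x g, 37 °C, 20 min, then LC-MS/MS.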

[12] = Fraction unbound in human plasma at 10 uM after 4 hrs by rapid equilibrium dialysis method; assay type: ADME, cell-free
Summary of the method: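 Rapid equilibrium dialysis of pooled human plasma from two male and two female non-smoking donors. Compound typically 10 μM final, dialysed against isotonic phosphate buffer pH 7.4 at 37 °C for 4 h with rapid rotation. Proteins precipitated with methanol containing warfarin internal standard, then both compartments analysed by LC-MS/MS.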

[13] = system: Mus musculus; assay: Hypolipidemic activity in C57B16/J mouse assessed as reduction in plasma triglyceride level at 10 mg/kg, ip qd administered for 4 days followed by olive oil injection through oral gavage one hour post last dose measured at 180 mins; assay type: functional, organism-based
Summary of the method: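 Female C57B16/J mice, 8-9 weeks, about 18 g, n = 8/group. Given 10 mg/kg i.p. once daily for 4 days, 0.5 ml in PBS pH 7.4 with 3% DMSO and 0.2% Triton X-100. Fasted 8 h before the last dose, then 0.2 ml oral olive oil gavage 1 h after it. Tail-vein EDTA plasma taken at baseline and every 60 min to 180 min. TG measured enzymatically, reported as mean ± SD.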

[14] = Half life in human liver microsomes at 1 uM; assay type: ADME; summary of the method: as §2

- EC50 [1]: 6 µM
- microsomal CLint at 1 µM [2]: < 17 µL/min/mg
- Activity [3]: 75.6%
- Papp A→B at 10 µM [4]: 23 ×10⁻⁶ cm/s
- EC50 [5]: > 100 µM
- Papp B→A at 10 µM [6]: 31 ×10⁻⁶ cm/s
- efflux ratio at 10 µM [7]: 1.4
- Activity [8]: inactive
- remaining at 4 h [9]: 96%
- hepatocyte CLint at 1 µM [10]: 12 µL/min/1e6 cells
- solubility kinetic at 2 h [11]: < 2 µM
- Fu [12]: < 0.01%
- half-life at 1 µM [14]: > 1.33 h
Compound: Cc1ccc(NC(=O)c2cc(-n3cc4ccc(C(=O)O)cc4n3)ccc2N2CCCCC2)cc1
- Activity [13]: Active
